In ChEMBL document CHEMBL1130160 (J Med Chem, 1997):

How the values were obtained:
Estrogen receptor = Estrogen receptor (Homo sapiens, UniProt Q92731+P03372); details: mcf7
Rattus norvegicus [1] = assay: Dose required to reduce serum cholesterol by 50% relative to OVX controls was determined (in vivo); assay type: functional
In short: (§1)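 OVX Sprague–Dawley rats (75 days old), 5–6 per group, dosed once daily by oral gavage for 4 consecutive days, starting 14 days after ovariectomy. Vehicle was 20% β-hydroxycyclodextrin at 1 mL/kg, or 1.5% carboxymethylcellulose in some cases. Rats were fasted after the last dose and bled by cardiac puncture next morning.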

Rattus norvegicus [2] = assay: Percent decrease in serum cholesterol relative to OVX control at 0.1 mg/kg in rat was determined (in vivo); assay type: functional
In short: as §1

Rattus norvegicus [3] = assay: Percent decrease in serum cholesterol relative to OVX control at 1 mg/kg in rat; assay type: functional
In short: as §1

Rattus norvegicus [4] = assay: Percent decrease in serum cholesterol relative to OVX control at 10 mg/kg in rat was determined (in vivo); assay type: functional
In short: as §1

Rattus norvegicus [5] = assay: Minimum effective dose at which significant increase in uterine eosinophil peroxidase (EPO) activity in rat was determined (in vivo); assay type: functional; details: read-out: MED
Rattus norvegicus [6] = assay: Minimum effective dose at which significant increase in uterine weight/body weight in rat was determined (in vivo); assay type: functional; details: read-out: MED
In short: (§2)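 In 75-day OVX Sprague–Dawley rats dosed orally for 4 days, beginning 2 weeks post-ovariectomy with 5–6 rats per group, whole uteri were weighed the morning after fasting. MED is the lowest dose giving a significant (p≤0.05) rise in uterine weight/body weight, expressed as % increase over OVX controls ±SE.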

Rattus norvegicus [7] = assay: Percent decrease in serum cholesterol relative to OVX control at 1.0 mg/kg in rats; assay type: functional
In short: as §1

Rattus norvegicus [8] = assay: Minimum effective dose at which significant increase in uterine weight/body weight in rat was determined (in vivo); expressed as % increase relative to ovariectomized (OVX) controls; assay type: functional
In short: as §2

Structure (SMILES) | IC50 (Estrogen receptor) [nM] | ED50 (Rattus norvegicus [1]) [mg/kg] | Decrease (Rattus norvegicus [2]) [%] | Decrease (Rattus norvegicus [3]) [%] | Decrease (Rattus norvegicus [4]) [%] | minimal effective dose (Rattus norvegicus [5]) [mg/kg] | minimal effective dose (Rattus norvegicus [6]) [mg/kg] | Decrease (Rattus norvegicus [7]) [%] | Increase (Rattus norvegicus [8]) [%]
Cc1cc2c(C(=O)c3ccc(OCCN4CCCCC4)cc3)c(-c3ccc(O)cc3)sc2cc1O |  | 5.4 | -4.3 | 42.2 | 43.7 | > 10 | > 10 |  | 
NC(=O)c1ccc2c(C(=O)c3ccc(OCCN4CCCCC4)cc3)c(-c3ccc(O)cc3)sc2c1 | 1000 |  |  |  |  | > 10 | 10 | -14.9 | 30.7
O=C(c1ccc(OCCN2CCCCC2)cc1)c1c(-c2ccc(O)cc2)sc2cc(O)c3ccccc3c12 | 500 |  |  |  |  |  |  |  | 
O=C(c1ccc(OCCN2CCCCC2)cc1)c1c(-c2cccc(F)c2)sc2cc(O)ccc12 | 2.5 | 1 |  | 62 |  | > 10 | 0.1 |  | 
COc1ccc(-c2sc3ccccc3c2C(=O)c2ccc(OCCN3CCCCC3)cc2)cc1.O=C(O)CC(O)(CC(=O)O)C(=O)O | 100 |  |  |  |  |  |  |  | 
COc1ccc2c(C(=O)c3ccc(OCCN4CCCCC4)cc3)c(-c3ccc4c(c3)OCO4)sc2c1 | 500 |  |  |  |  |  |  |  | 
COc1ccc(-c2sc3cc(O)ccc3c2C(=O)c2ccc(OCCN3CCCCC3)cc2)cc1 | 1000 | < 0.1 | 65.2 | 75.6 | 72.6 | > 10 | > 10 |  | 
COc1ccc2c(C(=O)c3ccc(OCCN4CCCCC4)cc3)c(-c3ccccc3)sc2c1 | > 1000 |  |  |  |  |  |  |  | 
Cc1cc(-c2sc3cc(O)ccc3c2C(=O)c2ccc(OCCN3CCCCC3)cc2)ccc1O | 1 | 1 | 28.4 | 73.9 |  | > 10 | > 10 |  | 
Cc1ccccc1-c1sc2cc(O)ccc2c1C(=O)c1ccc(OCCN2CCCCC2)cc1 | 0.7 | > 10 |  |  |  | > 10 | 10 |  | 

Further lines, with some results ahead:

IC50 (Estrogen receptor) [nM] | Structure (SMILES) | ED50 (Rattus norvegicus [1]) [mg/kg] | Decrease (Rattus norvegicus [2]) [%] | Decrease (Rattus norvegicus [3]) [%] | Decrease (Rattus norvegicus [4]) [%] | minimal effective dose (Rattus norvegicus [5]) [mg/kg] | minimal effective dose (Rattus norvegicus [6]) [mg/kg] | Decrease (Rattus norvegicus [7]) [%] | Increase (Rattus norvegicus [8]) [%]
400 | O=C(c1ccc(OCCN2CCCCC2)cc1)c1c(-c2ccc(O)cc2)sc2cc(O)c(O)cc12 |  |  |  |  |  |  |  | 
350 | O=C(c1ccc(OCCN2CCCCC2)cc1)c1c(-c2ccc(O)cc2)sc2cc(O)cc(O)c12 |  |  |  |  |  |  |  | 
3 | O=C(c1ccc(OCCN2CCCCC2)cc1)c1c(-c2ccc(O)cc2)sc2cc(O)c(F)cc12 | > 10 | 4.6 | 4.1 | 31.6 | > 10 | > 10 |  | 
2.3 | Cl.O=C(c1ccc(OCCN2CCCCC2)cc1)c1c(-c2ccc(F)cc2)sc2cc(O)ccc12 | 1.4 | 20.6 | 46 | 71.9 | > 10 | 1 |  | 50.2
500 | O=C(c1ccc(OCCN2CCCCC2)cc1)c1c(-c2ccc([N+](=O)[O-])cc2)sc2cc(O)ccc12 |  |  |  |  |  |  |  | 
100 | Cc1c(O)cc(C)c2c(C(=O)c3ccc(OCCN4CCCCC4)cc3)c(-c3ccc(O)cc3)sc12 |  |  |  |  |  |  |  | 
1000 | Cl.O=C(c1ccc(OCCN2CCCCC2)cc1)c1c(-c2ccc(O)cc2)sc2cc(Cl)ccc12 | > 10 | -5.1 | -6.8 | 37.6 | > 10 | 10 |  | 49.6
300 | Cl.O=C(c1ccc(OCCN2CCCCC2)cc1)c1c(-c2ccccc2)sc2ccccc12 | < 0.1 | 59.4 | 72.6 | 45.6 | > 10 | 0.1 |  | 59.2
300 | COc1ccc(-c2sc3cc(OC)ccc3c2C(=O)c2ccc(OCCN3CCCCC3)cc2)cc1.Cl | < 0.1 | 62.2 | 78 | 68.5 | > 10 | 0.1 |  | 57.3
350 | COc1ccc(-c2sc3c(OC)c(OC)c(OC)cc3c2C(=O)c2ccc(OCCN3CCCCC3)cc2)cc1.Cl |  |  |  |  |  |  |  | 
